Measured values reported in ChEMBL document CHEMBL1122430, “Nucleosides. 123. Synthesis of antiviral nucleosides: 5-substituted 1-(2-deoxy-2-halogeno-beta-D-arabinofuranosyl)cytosines and -uracils. Some structure-activity relationships” (1983).

Tests used:
Type in all cases: functional
Human alphaherpesvirus 2 = experiment: Antiherpetic activity against HSV-2; conditions: read-out: ED50 (the source's name)
Procedure, shortened: (§1)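 Plaque-reduction assay on Vero cell monolayers infected with HSV-1 or HSV-2 (strain G). ED50 is the dose that cuts plaque number by 50%.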

Lymphocytic cell line = experiment: Inhibition of growth of normal human lymphocytic cells; conditions: read-out: ID50 (the source's name)
Human alphaherpesvirus 1 = experiment: Antiherpetic activity against HSV-1; conditions: read-out: ED50 (the source's name); procedure, shortened: as §1
[1] = Homo sapiens, Lymphocytic cell line

Row | SMILES | EC50 (Human alphaherpesvirus 2; Human alphaherpesvirus 2) [nM] | IC50 (Lymphocytic cell line; [1]) [nM] | EC50 (Human alphaherpesvirus 1; Human alphaherpesvirus 1) [nM] | EC50 (Human alphaherpesvirus 2) [nM] | IC50 (Lymphocytic cell line) [nM] | EC50 (Human alphaherpesvirus 1) [nM]
1 | Cc1cn([C@@H]2O[C@H](CO)[C@@H](O)[C@@H]2Cl)c(=O)nc1N | 220 | 20000 | > 100000 | – | – | –
2 | O=c1[nH]c(=O)n([C@H]2O[C@@H](CO)[C@H](O)[C@H]2F)cc1Br | 70 | 900 | 110 | – | – | –
3 | Nc1nc(=O)n([C@@H]2O[C@H](CO)[C@@H](O)[C@@H]2Br)cc1I | 2200 | 200 | 9500 | – | – | –
4 | O=c1[nH]c(=O)n([C@@H]2O[C@H](CO)[C@@H](O)[C@H]2F)cc1I | 55 | 3300 | 25 | – | – | –
5 | Cc1cn([C@@H]2O[C@H](CO)[C@@H](O)[C@@H]2F)c(=O)[nH]c1=O [5-METHYL-2'-FLUOROARAURACIL] | 13 | 1000 | 13 | – | – | –
6 | Nc1nc(=O)n([C@@H]2O[C@H](CO)[C@@H](O)[C@H]2F)cc1I (stereo in doubt; 9) | – | – | – | 27400 | 1900 | 17900
7 | Cc1cn([C@@H]2O[C@H](CO)[C@@H](O)[C@@H]2Br)c(=O)nc1N | 26200 | 34000 | > 100000 | – | – | –
8 | Nc1ccn([C@@H]2O[C@H](CO)[C@@H](O)[C@@H]2F)c(=O)n1 | 300 | 600 | 120 | – | – | –
9 | Nc1nc(=O)n([C@@H]2O[C@H](CO)[C@@H](O)[C@@H]2Br)cc1Br | > 100000 | 4500 | > 100000 | – | – | –
10 | Cc1cn([C@@H]2O[C@H](CO)[C@@H](O)[C@@H]2Cl)c(=O)[nH]c1=O | > 100000 | > 100000 | > 100000 | – | – | –
11 | Nc1nc(=O)n([C@@H]2O[C@H](CO)[C@@H](O)[C@@H]2Cl)cc1Br | > 100000 | > 100000 | > 100000 | – | – | –
12 | Nc1nc(=O)n([C@H]2O[C@@H](CO)[C@H](O)[C@H]2F)cc1Br | 20 | 5000 | 190 | – | – | –
13 | Nc1ccn([C@@H]2O[C@H](CO)[C@@H](O)[C@@H]2Br)c(=O)n1 | 4400 | 200 | 3200 | – | – | –
14 | O=c1ccn([C@@H]2O[C@H](CO)[C@@H](O)[C@H]2F)c(=O)[nH]1 | 6000 | > 100000 | 800 | – | – | –
15 | Cc1cn([C@@H]2O[C@H](CO)[C@@H](O)[C@@H]2F)c(=O)nc1N | 800 | 800 | 640 | – | – | –
16 | Nc1ccn([C@@H]2O[C@H](CO)[C@@H](O)[C@@H]2Cl)c(=O)n1 | 3800 | 6 | 110 | – | – | –
17 | Cc1cn([C@@H]2O[C@H](CO)[C@@H](O)[C@@H]2Br)c(=O)[nH]c1=O | > 100000 | 8000 | > 100000 | – | – | –
18 | Nc1nc(=O)n([C@@H]2O[C@H](CO)[C@@H](O)[C@@H]2Cl)cc1I | 90 | 3500 | 3400 | – | – | –
19 | Nc1nc(=O)n([C@@H]2O[C@H](CO)[C@@H](O)[C@H]2F)cc1I (stereo in doubt; 3A) | – | – | – | 10 | 8600 | 10
